Measured values as given in ChEMBL document CHEMBL2146415, “Antibacterial activities of Groebke-Blackburn-Bienaymé-derived imidazo[1,2-a]pyridin-3-amines” (Bioorg Med Chem, 2012).
Converted amounts (≈) assume the structure as drawn. The source made the active and inactive calls. The rule behind the calls is not given here.

What was measured:
Staphylococcus aureus [1] = assay: Bacteriostatic activity against wild type Staphylococcus aureus ATCC 13709 at 100 ug/mL by CLSI broth microdilution method; assay type: functional, organism-based
[2] = target: T1, Toll-like receptor 7 (Homo sapiens) (UniProt Q9NYK1); assay: Antagonist activity at TLR7 expressed in HEK293 cells co-transfected with NF-kappaB/sAP gene assessed as inhibition of gardiquimod-induced NF-kappaB activation up to 250 uM by reporter gene assay; assay type: functional, cell-based
T1 sequence (whole entry): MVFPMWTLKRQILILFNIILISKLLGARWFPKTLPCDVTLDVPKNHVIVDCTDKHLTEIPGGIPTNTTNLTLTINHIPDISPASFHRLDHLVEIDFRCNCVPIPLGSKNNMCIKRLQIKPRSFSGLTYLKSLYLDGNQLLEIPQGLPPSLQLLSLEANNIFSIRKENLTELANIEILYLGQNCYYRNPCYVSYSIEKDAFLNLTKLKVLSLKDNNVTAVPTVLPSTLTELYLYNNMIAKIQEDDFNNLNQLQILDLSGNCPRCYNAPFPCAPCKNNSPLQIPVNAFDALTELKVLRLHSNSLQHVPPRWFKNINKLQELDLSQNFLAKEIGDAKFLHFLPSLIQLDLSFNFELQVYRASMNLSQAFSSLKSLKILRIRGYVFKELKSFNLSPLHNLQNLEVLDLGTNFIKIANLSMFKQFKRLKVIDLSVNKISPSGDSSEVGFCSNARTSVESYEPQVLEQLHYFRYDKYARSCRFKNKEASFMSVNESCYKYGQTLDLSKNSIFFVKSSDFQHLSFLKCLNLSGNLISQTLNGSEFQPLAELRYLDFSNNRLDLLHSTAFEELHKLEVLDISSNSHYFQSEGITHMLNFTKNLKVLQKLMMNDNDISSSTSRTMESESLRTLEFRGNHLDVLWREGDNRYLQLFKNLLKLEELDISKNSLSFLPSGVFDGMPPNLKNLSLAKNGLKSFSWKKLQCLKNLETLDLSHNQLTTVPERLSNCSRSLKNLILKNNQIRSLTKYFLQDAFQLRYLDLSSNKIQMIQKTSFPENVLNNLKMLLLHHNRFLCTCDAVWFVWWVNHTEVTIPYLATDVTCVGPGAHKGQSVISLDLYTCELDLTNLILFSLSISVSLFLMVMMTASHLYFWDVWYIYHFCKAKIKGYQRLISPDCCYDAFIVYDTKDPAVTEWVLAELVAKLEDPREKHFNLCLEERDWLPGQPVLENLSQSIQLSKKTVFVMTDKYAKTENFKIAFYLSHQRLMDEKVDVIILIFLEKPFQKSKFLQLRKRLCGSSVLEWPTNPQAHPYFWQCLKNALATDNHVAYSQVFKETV

[3] = target: T1, Toll-like receptor 7 (Homo sapiens); assay: Agonist activity at human TLR7 expressed in HEK293 cells co-transfected with NF-kappaB/sAP gene assessed as induction of NF-kappaB activation up to 250 uM by reporter gene assay; assay type: functional, cell-based
Staphylococcus aureus [4] = assay: Bacteriostatic activity against methicillin resistant Staphylococcus aureus ATCC 33591 by CLSI broth microdilution method; assay type: functional
Streptococcus pyogenes = assay: Bacteriostatic activity against Streptococcus pyogenes clinical isolate by CLSI broth microdilution method; assay type: functional
Summary of the method: (§1)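 MIC was determined by CLSI broth microdilution in non-cation-supplemented Mueller-Hinton broth, using OD600 0.5 cultures diluted 10-fold and 2-fold compound dilutions, overnight at 37°C, A600 read-out.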

Staphylococcus aureus [5] = assay: Bacteriostatic activity against wild type Staphylococcus aureus ATCC 13709 by CLSI broth microdilution method; assay type: functional; summary of the method: as §1
[6] = Chemical stability in aqueous solution of the compound assessed as N-dealkylated compound formation after 2 weeks by LC-MS analysis; assay type: physicochemical; conditions: buffer, 336 h
[7] = tested on: Staphylococcus epidermidis; assay: Bacteriostatic activity against coagulase negative Staphylococcus epidermidis ATCC 35983 by CLSI broth microdilution method; assay type: functional; summary of the method: as §1
Staphylococcus aureus [8] = assay: Bactericidal activity against methicillin resistant Staphylococcus aureus ATCC 33591 by broth microdilution method; assay type: functional, organism-based
Summary of the method: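 MBC by microdilution subculture: 0.5 μL from each well of the parent MIC plate (MRSA ATCC 33591) diluted into 80 μL fresh Mueller-Hinton broth, incubated overnight at 37°C, absorbance read at 600 nm.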

Escherichia coli = assay: Antibacterial activity against Escherichia coli ATCC 9637 in presence of 6.6 ug/mL polymyxin B […]; assay type: functional, organism-based
Summary of the method: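 Broth microdilution per CLSI. Mid-log cultures in non-cation-supplemented Mueller-Hinton broth were adjusted to OD600 0.5, diluted 10-fold, and added to equal volumes of 2-fold serially diluted compound. Plates were sealed and incubated overnight at 37°C, then read at A600. MIC was the lowest concentration inhibiting growth. Reference antibiotics were run alongside.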

| Activity [2] | Activity [3] | MIC (Staphylococcus aureus [5]) | Compound | Activity (Staphylococcus aureus [1]) | other results |
| --- | --- | --- | --- | --- | --- |
| inactive | inactive | – | c1ccc(CNc2c(-c3ccccc3)nc3ccccn23)cc1 | inactive | – |
| inactive | inactive | – | c1ccc(-c2nc3ccccn3c2NC2CCCCC2)cc1 | inactive | – |
| inactive | inactive | – | c1ccc(-c2nc3cnccn3c2NC2CCCCC2)cc1 | inactive | – |
| inactive | inactive | – | CC(C)(C)Nc1c(Cc2ccccc2)nc2cnccn12 | inactive | – |
| – | – | – | COc1ccc(Nc2c(-c3c4ccccc4cc4ccccc34)nc3ccccn23)cc1 | inactive | – |
| – | – | 31.2 µg/mL (≈ 58.5 µM) | CCCCCCCCN(CCCCCCCC)c1c(-c2c3ccccc3cc3ccccc23)nc2ccccn12 | – | – |
| – | – | 3.91 µg/mL (≈ 7.49 µM) | CN(C)CCCNc1ccc2nc(-c3c4ccccc4cc4ccccc34)c(NC(C)(C)CC(C)(C)C)n2c1 | – | – |
| – | – | 7.81 µg/mL (≈ 17.1 µM) | CC(C)(C)CC(C)(C)Nc1c(-c2c3ccccc3c(Cl)c3ccccc23)nc2ccccn12 | – | – |
| inactive | inactive | – | CC(C)(C)Nc1c(Cc2ccccc2)nc2ccccn12 | inactive | – |
| inactive | inactive | – | c1ccc(CNc2c(Cc3ccccc3)nc3ccccn23)cc1 | inactive | – |
| – | – | 7.81 µg/mL (≈ 18.5 µM) | CC(C)(C)CC(C)(C)Nc1c(-c2cc3ccccc3c3ccccc23)nc2ccccn12 | – | – |
| – | – | 15.6 µg/mL (≈ 35.2 µM) | c1ccc2c(-c3nc4ccccn4c3NC34CC5CC(CC(C5)C3)C4)c3ccccc3cc2c1 | – | – |
| – | – | 15.6 µg/mL (≈ 31.2 µM) | CC(C)(C)CC(C)(C)Nc1c(-c2c3ccccc3cc3ccccc23)nc2ccc(Br)cn12 | – | – |
| – | – | 7.81 µg/mL (≈ 19.5 µM) | CC(C)(C)Nc1c(-c2c3ccccc3c(Cl)c3ccccc23)nc2ccccn12 | – | – |
| – | – | 15.6 µg/mL (≈ 35.1 µM) | CC(C)(C)CC(C)(C)Nc1c(-c2cc3cccc4ccc5cccc2c5c43)nc2ccccn12 | – | – |
| – | – | 7.81 µg/mL (≈ 18.5 µM) | CCCCCCCCNc1c(-c2c3ccccc3cc3ccccc23)nc2ccccn12 | – | – |
| inactive | inactive | – | c1ccc(CNc2c(Cc3ccccc3)nc3cnccn23)cc1 | inactive | – |
| inactive | inactive | 15.6 µg/mL (≈ 44.7 µM) | c1ccc(CNc2c(-c3cccc4ccccc34)nc3ccccn23)cc1 | – | – |
| – | – | – | CN(C)CCCNc1ccc2nc(-c3c4ccccc4cc4ccccc34)c(NC(C)(C)CC(C)(C)C)n2c1.Cl | – | Stability [6]: Unstable |
| inactive | inactive | – | c1ccc2c(-c3nc4cnccn4c3NC3CCCCC3)cccc2c1 | inactive | – |
| – | – | – | Cc1cccc(Cl)c1Nc1c(-c2c3ccccc3cc3ccccc23)nc2ccccn12 | inactive | – |

| Activity [2] | Activity [3] | MIC (Staphylococcus aureus [5]) | Compound | Activity (Staphylococcus aureus [1]) | other results |
| --- | --- | --- | --- | --- | --- |
| inactive | inactive | – | CC(C)(C)Nc1c(-c2c3ccccc3cc3ccccc23)nc2cnccn12 | inactive | – |
| – | – | – | Nc1c(-c2c3ccccc3cc3ccccc23)nc2ccccn12 | inactive | – |
| inactive | inactive | – | c1ccc(Cc2nc3cnccn3c2NC2CCCCC2)cc1 | inactive | – |
| – | – | 62.5 µg/mL (≈ 154 µM) | O=C(Nc1c(-c2c3ccccc3cc3ccccc23)nc2ccccn12)C(F)(F)F | – | – |
| – | – | 15.6 µg/mL (≈ 35.2 µM) | CC(C)(C)Nc1c(-c2c3ccccc3cc3ccccc23)nc2ccc(Br)cn12 | – | – |
| – | – | – | Clc1nccn2c(NC3CCCCC3)c(-c3c4ccccc4cc4ccccc34)nc12 | inactive | – |
| inactive | inactive | – | c1ccc(CNc2c(-c3c4ccccc4cc4ccccc34)nc3ccccn23)cc1 | inactive | – |
| inactive | inactive | – | c1ccc(CNc2c(-c3ccccc3)nc3cnccn23)cc1 | inactive | – |
| – | – | 3.91 µg/mL (≈ 7.49 µM) | CN(C)CCCNc1c2ccccc2c(-c2nc3ccccn3c2NC(C)(C)CC(C)(C)C)c2ccccc12 | – | – |
| – | – | 15.6 µg/mL (≈ 39.5 µM) | C[Si](C)(C)CNc1c(-c2c3ccccc3cc3ccccc23)nc2ccccn12 | – | – |
| inactive | inactive | – | CC(C)(C)Nc1c(-c2cccc3ccccc23)nc2cnccn12 | inactive | – |
| inactive | inactive | – | c1ccc(CNc2c(-c3cccc4ccccc34)nc3cnccn23)cc1 | inactive | – |
| inactive | inactive | – | c1ccc(CNc2c(-c3c4ccccc4cc4ccccc34)nc3cnccn23)cc1 | inactive | – |
| – | – | 15.6 µg/mL (≈ 38.4 µM) | Nc1cccn2c(NC3CCCCC3)c(-c3c4ccccc4cc4ccccc34)nc12 | – | – |
| – | – | – | CC(C)(C)CC(C)(C)Nc1c(-c2ccc(-c3ccccc3)cc2)nc2ccccn12 | inactive | – |
| inactive | inactive | – | CC(C)(C)Nc1c(-c2ccccc2)nc2cnccn12 | inactive | – |
| – | – | – | CN(C)CCCNc1c2ccccc2c(-c2nc3ccccn3c2NC(C)(C)CC(C)(C)C)c2ccccc12.Cl | – | Stability [6]: Unstable |
| – | – | 15.6 µg/mL (≈ 39.8 µM) | c1ccc2c(-c3nc4ncccn4c3NC3CCCCC3)c3ccccc3cc2c1 | – | – |
| inactive | inactive | – | c1ccc(Cc2nc3ccccn3c2NC2CCCCC2)cc1 | inactive | – |
| inactive | inactive | 7.81 µg/mL (≈ 19.9 µM) | c1ccc2c(-c3nc4cnccn4c3NC3CCCCC3)c3ccccc3cc2c1 | – | – |

| Compound | Activity [2] | Activity [3] | MIC (Staphylococcus aureus [5]) | Activity (Staphylococcus aureus [1]) | other results |
| --- | --- | --- | --- | --- | --- |
| CC(C)(C)Nc1c(-c2cccc3ccccc23)nc2ccccn12 | inactive | inactive | 62.5 µg/mL (≈ 198 µM) | – | MIC (Staphylococcus aureus [4]): 31.2 µg/mL (≈ 99.1 µM); MIC (Streptococcus pyogenes): < 10 µg/mL |
| CCCCCNc1c(-c2c3ccccc3cc3ccccc23)nc2ccccn12 | – | – | 3.91 µg/mL (≈ 10.3 µM) | – | MIC (Staphylococcus aureus [4]): 7.81 µg/mL (≈ 20.6 µM) |
| CC(C)(C)Nc1c(-c2c3ccccc3cc3ccccc23)nc2ccccn12 | inactive | inactive | 3.91 µg/mL (≈ 10.7 µM) | – | MIC (Staphylococcus aureus [4]): 3.91 µg/mL (≈ 10.7 µM); MIC [7]: 7.81 µg/mL (≈ 21.4 µM); MIC (Streptococcus pyogenes): < 10 µg/mL; Activity (Staphylococcus aureus [8]): inactive; Activity (Escherichia coli): inactive |
| c1ccc2c(-c3nc4ccccn4c3NC3CCCCC3)c3ccccc3cc2c1 | inactive | inactive | 3.91 µg/mL (≈ 9.99 µM) | – | MIC (Staphylococcus aureus [4]): 3.91 µg/mL (≈ 9.99 µM); MIC [7]: 7.81 µg/mL (≈ 19.9 µM); MIC (Streptococcus pyogenes): < 10 µg/mL |
| c1ccc2c(-c3nc4ccccn4c3NC3CCCCC3)cccc2c1 | inactive | inactive | 7.81 µg/mL (≈ 22.9 µM) | – | MIC (Staphylococcus aureus [4]): 15.6 µg/mL (≈ 45.7 µM) |
| CC(C)Nc1c(-c2c3ccccc3cc3ccccc23)nc2ccccn12 | – | – | 15.6 µg/mL (≈ 44.4 µM) | – | MIC (Staphylococcus aureus [4]): 15.6 µg/mL (≈ 44.4 µM) |
| CCCC(C)Nc1c(-c2c3ccccc3cc3ccccc23)nc2ccccn12 (configuration not stated) | – | – | 7.81 µg/mL (≈ 20.6 µM) | – | MIC (Staphylococcus aureus [4]): 3.91 µg/mL (≈ 10.3 µM) |
| CC(C)(C)Nc1c(-c2c3ccccc3c(NCCCCCCCCN)c3ccccc23)nc2ccccn12 | – | – | 7.81 µg/mL (≈ 15.4 µM) | – | MIC (Staphylococcus aureus [4]): 15.6 µg/mL (≈ 30.8 µM) |
| CCCCNc1c(-c2c3ccccc3cc3ccccc23)nc2ccccn12 | – | – | 3.91 µg/mL (≈ 10.7 µM) | – | MIC (Staphylococcus aureus [4]): 7.81 µg/mL (≈ 21.4 µM) |
| CC(C)(C)Nc1c(-c2c3ccccc3cc3ccccc23)nc2ccc(NCCCCCCCCN)cn12 | – | – | 3.91 µg/mL (≈ 7.7 µM) | – | MIC (Staphylococcus aureus [4]): 7.81 µg/mL (≈ 15.4 µM) |
| CC(C)(C)CC(C)(C)Nc1c(-c2c3ccccc3cc3ccccc23)nc2ccccn12 | – | – | 3.91 µg/mL (≈ 9.27 µM) | – | MIC (Staphylococcus aureus [4]): 3.91 µg/mL (≈ 9.27 µM); Activity (Staphylococcus aureus [8]): inactive |
